A selection: hits, their analogues and other compounds. The true share with any hit is near 1.9%.
Env fusion inh: inhibitors of HIV Env-mediated cell fusion. HeLa-JRFL Env/CEM21 cell fusion, luciferase. inhibition, % at 12.3 µM. 360,000 tested, 1.1% active. AID 651610;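 active = mean replicate inhibition score of at least 50 and every replicate individually at or above 50; inconclusive = only one of the two criteria met; inactive = mean below 50 and not all replicates reaching 50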;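 also: 0% = plate neutral controls and 100% = maraviroc near 300 nM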
PglD DTNB: PglD (C. jejuni) enzyme inhibition; purified PglD enzyme, DTNB colorimetric CoA detection; inhibition, % at 12.5 µM; 360,000 tested, 0.098% active; in the data active = inhibition above about 16%, passing the limit was not always enough; inconclusive = no clear call, values can overlap the other calls
Rtt109 HAT inh: inhibitors of Candida albicans Rtt109/Vps75 histone acetyltransferase; Q5AAJ8; purified Rtt109/Vps75, ThioGlo CoA-SH fluorescence, 4 h; inhibition, % at 34.9 µM; 330,000 tested, 0.16% active; AID 540336;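 active = inhibition of at least 50% in every replicate; inconclusive = best replicate reaches 50% inhibition but some replicates fall short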
SR-BI DiI-HDL act: SR-BI HDL lipid transfer activation | CHO ldlA[mSR-BI] cells, DiI-HDL uptake fluorescence, 3 h; 100 = double the neutral-control signal | activation, % at 12.5 µM | 320,000 tested, 0.096% active | AID 504775;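 active = mean replicate activation of at least 60% and every replicate at or above 60%; inconclusive = mean or all-replicate condition met, but not both; inactive = mean below 60% and not all replicates reaching 60%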;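 also: 0% = median plate neutral-control signal and 100% = twice that signal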
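System: LDL receptor-deficient CHO ldlA cells overexpressing murine SR-BI | Timing: 3 h uptake period with compound, 37 °C | Medium: HEPES-buffered (25 mM, pH 7.4) F12 plus 0.5% BSA | Dosing: Single-point compound dose | Signal: Bottom-read fluorescence, 550/595 nm | Read-out: Retained DiI signal reflecting DiI-HDL uptake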
SR-BI DiI inh: inhibitors of mouse SR-BI mediated HDL lipid uptake | inhibition, % at 12.5 µM | Q61009 | ldlA[mSR-BI] CHO cells, DiI-HDL uptake fluorescence, 3 h | AID 488896 | 320,000 tested, 0.96% active;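 active = mean replicate inhibition of at least 70% and a set share of replicates each scoring 70 or more; inconclusive = meets just one of the two criteria; inactive = fails both criteria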;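 also: 0% = median of neutral control wells and 100% = median of positive control wells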
Target sequence (Q61009 whole entry, looked up): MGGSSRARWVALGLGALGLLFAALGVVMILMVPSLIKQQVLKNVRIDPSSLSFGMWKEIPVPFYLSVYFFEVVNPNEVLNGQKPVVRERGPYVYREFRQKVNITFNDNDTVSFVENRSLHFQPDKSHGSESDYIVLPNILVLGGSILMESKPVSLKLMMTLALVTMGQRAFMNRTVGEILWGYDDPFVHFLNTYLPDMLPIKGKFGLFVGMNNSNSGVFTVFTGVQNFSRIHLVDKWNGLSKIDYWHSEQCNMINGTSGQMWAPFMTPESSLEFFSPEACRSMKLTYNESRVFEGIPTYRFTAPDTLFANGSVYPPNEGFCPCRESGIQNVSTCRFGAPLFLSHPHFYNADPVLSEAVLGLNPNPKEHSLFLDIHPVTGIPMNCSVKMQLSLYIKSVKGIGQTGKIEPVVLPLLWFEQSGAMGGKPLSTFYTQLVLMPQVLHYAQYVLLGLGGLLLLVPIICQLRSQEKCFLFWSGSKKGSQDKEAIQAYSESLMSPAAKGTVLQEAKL
Glyco luc inh: N-linked glycosylation inhibition | 360,000 tested, 0.23% active | AID 588692 | reporter increase, % at 12.5 µM | D54 ERlucT glycosylation luciferase reporter, 24 h; percent of 100 nM tunicamycin response;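 active = mean luciferase reporter signal, scaled so untreated is 0 and the glycosylation-blocking control 100, at or above a set limit in every replicate; inconclusive = mean reaches the limit but not every replicate does; inactive = mean below the limit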;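 also: luciferase carries N-glycosylation sites so blocking glycosylation raises the light; 0% = median of neutral control wells and 100% = median of 100 nM tunicamycin wells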
PglD inh SP: blocks Campylobacter jejuni PglD acetyltransferase activity; 320 tested, under 10 active; inhibition, % at 20 µM; Purified C. jejuni PglD, DTNB absorbance 412 nm; shares compounds with PglD DTNB; AID 743156;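 active = mean inhibition across replicates of at least 20% with every single replicate also at 20% or more; inconclusive = mean inhibition at least 20% but some replicate falls below 20%; inactive = mean inhibition under 20% and not all replicates reach it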;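 also: initial rate of CoA release by acetyl transfer from AcCoA to the UDP-4-amino sugar; 0% = median of neutral control wells and 100% = median of positive control wells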
Starred values were filed as active, the others as inactive; ? = inconclusive; . = no result given; ! = not confirmed by another sample; [ ] = dose if it differs, or a comment.

SMILES	Env fusion inh	PglD DTNB	Rtt109 HAT inh	SR-BI DiI-HDL act	SR-BI DiI inh	Glyco luc inh	PglD inh SP
Cc1noc(C)c1NC(=O)N(C)C[C@@H]1Oc2ccc(NC(=O)C3CC3)cc2C(=O)N([C@@H](C)CO)C[C@@H]1C	23[16.7 µM]	0	.	.	.	.	.
CC(=O)NC(=C(Cl)Cl)S(=O)(=O)c1ccccc1	-95	.	26	20	-20	?	.
Cc1ccc(/C=N/NC(=O)c2nnn(-c3nonc3N)c2-c2cccs2)cc1	8	-2	11	-10	10	15	.
COc1ccc(C(CNc2ccc(S(C)(=O)=O)cc2[N+](=O)[O-])N(C)C)cc1OC (stereo not given)	4	23*	9	.	.	0	2
Cc1cccc(NC(=O)CN(C)C(=O)C2CC2)c1C	.	22*	-4	0	0	2	4
O=C(O)CC1(CC(=O)Nc2ccc3c(c2)C(=O)OC3)CCCCC1	-9	21*	.	.	.	3	-3
CC(=O)N1c2ccc(S(=O)(=O)N3CCCC3C(=O)Nc3cccc(F)c3)cc2CC1C (stereo not given)	2	5	9	-2	2	2	.
CNS(=O)(=O)c1cc(S(=O)(=O)NC)c2cccc3c2c1NC3=O	-84	77*	-7	-1	1	2	1
O=Cc1ccc(OCCN2CCCC2=O)cc1	-19	44*	5	2	-2	-3	-4
CC(C)(C)OC(=O)NCCCC[C@H](NC(=O)c1nc[nH]c1C(=O)NCc1ccccc1)C(=O)OC(C)(C)C	-21	3	3	3	-3	0	.
Cn1cc([C@@H]2C[C@H]3CN(Cc4cccc(Cl)c4)C(=O)[C@]34CCCN24)c(-c2ccccc2)n1	20	6	-4	-10	10	0	.
CCOC(=O)c1sc(N(Cc2ccccc2)C(=O)CSc2ncn[nH]2)nc1C	.	21*	2	-18	18	0	0
Cc1ccc2c(c1)/C(=N/OS(=O)(=O)c1ccccc1)CCS2	-51	3	29	13	-13	3	.
O=C(c1cc(-c2ccc(Cl)cc2)on1)N1CCOCC1	-98	24*	-9	13	-13	-16	2
COCCOC(=O)N1C(=O)[C@@]2(c3ccccc31)[C@H](c1ccccc1OCCO)N1[C@H](c3ccccc3)[C@H](c3ccccc3)OC(=O)[C@H]1[C@@H]2C(=O)NC[C@H](O)c1ccccc1	-202[16.7 µM]	-5	.	.	.	.	.
Cn1c(CC(=O)Nc2ccccc2Cl)nnc1SCC(=O)Nc1nncs1	-3	26*	20	.	.	1	13
COc1ccc(Cl)c(Cn2c(NCc3ccco3)nc3c2c(=O)n(C)c(=O)n3C)c1	.	.	10	22	-22	-5	.
O=C(NCc1ccncc1)[C@@H]1CCCN1C(=O)[C@@H]1CCCN1C(=O)c1cccc2ccccc12	16	.	.	.	.	.	.
Cc1cccc2cc(C3CC(c4ccco4)=NN3C(=O)CCC(=O)O)c(Cl)nc12 (stereo not given)	-4	23*	9	30	-30	3	-6
Cc1ccc(S(=O)(=O)N(C)C[C@H]2Oc3ccc(NC(=O)Cc4cn(C)c5ccccc45)cc3CC(=O)N([C@@H](C)CO)C[C@@H]2C)cc1	1[16.7 µM]	0	.	.	.	.	.
CCN1CCN(c2nc(-c3ccccn3)nc3ccccc23)CC1	-16	-4	0	15	-15	-3	.
COc1ccc(S(=O)(=O)Nc2ccc3c(c2)C(=O)N([C@@H](C)CO)C[C@@H](C)[C@H](CN(C)S(=O)(=O)c2c(C)noc2C)OCCCC[C@H](C)O3)cc1	-5[16.7 µM]	5	.	.	.	.	.
CC(c1ccccc1)n1c(CO)nc2ccccc21 (stereo not given)	10	67*	5	10	-10	-1	2
O=C(C[C@H]1CC[C@@H]2[C@H](COC[C@H](O)CN2C(=O)c2ccccc2)O1)Nc1ccccc1	.	-1	.	.	.	.	.
CC(C)n1nc(Cc2cccc3ccccc23)c(C#N)c1N	19	89*	0	-6	6	-6	-5
SMILES	Env fusion inh	PglD DTNB	Rtt109 HAT inh	SR-BI DiI-HDL act	SR-BI DiI inh	Glyco luc inh	PglD inh SP
CC(C)(C)C1CCc2[nH]c3ccccc3c(=O)c2C1 (stereo not given)	.	28*	4	-7	7	11	-2
C[C@@H]1CN([C@H](C)CO)C(=O)Cc2cc(NC(=O)c3ccncc3)ccc2O[C@H]1CN(C)Cc1ccc(C(=O)O)cc1	.	-7	.	.	.	.	.
O=C(NCCc1ccc(Cl)cc1)C1CCN(S(=O)(=O)c2cccs2)CC1	-4	21*	1	-19	19	0	0
O=C(CN(C(=O)CNC(=O)c1cccs1)c1ccc(F)cc1)NC1CCCCC1	-1	25*	-8	.	.	0	0
COc1ccc(CNC(=O)c2cc(C3CC3)nc3c2cnn3C(C)C)cc1	3	-2	6	-31	31	1	.
CNC(=S)N/N=C/c1cn(CCOc2ccccc2OC)c2ccccc12	22	.	3	-60	60	8	.
CCCC(=O)Nc1ccc2c(c1)C(=O)N(C)C[C@@H](OC)[C@@H](C)CN(Cc1ccccc1F)[C@H](C)CO2	.	-3	.	.	.	.	.
O=c1oc2ccccc2cc1-c1ccccc1	-38	24*	10	5	-5	1	-9
CCN(C[C@H]1N[C@@](CC)(C(=O)OC)[C@H]2C(=O)N(Cc3ccccc3)C(=O)[C@@H]12)S(=O)(=O)c1ccc(-c2ccccc2)cc1	33	-4	-3	4	-4	-4	.
COc1ccc(S(=O)(=O)N2CCN(C(=O)C3CC3)CC2)cc1Br	.	42*	2	7	-7	3	-4
COCC(=O)N(C[C@@H]1[C@@H](c2ccccc2)[C@@H](CO)N1C(=O)NC(C)C)C(C)C	.	3	.	.	.	.	.
c1ccc2c(c1)oc1c(Nc3ccc(CN4CCOCC4)cc3)ncnc12	.	20*	2	6	-6	-10	1
CC(C)CC#Cc1ccc2c(c1)O[C@@H](CN(C)Cc1ccccn1)[C@@H](C)CN([C@H](C)CO)S2(=O)=O	13[16.7 µM]	0	.	.	.	.	.
CCn1c(SCC(=O)Nc2ccc3c(c2)OCCO3)nnc1-c1ccccn1	5	76*	-9	4	-4	2	-4
COc1ccccc1NC(=O)N(C)C[C@H]1Oc2ncc(C#CCC(C)C)cc2C(=O)N([C@H](C)CO)C[C@H]1C	14[16.7 µM]	1	.	.	.	.	.
CC(C)(C)NC(=O)COC(=O)c1ccccc1Nc1ccc(SC(F)F)cc1	13	20*	-2	-22	22	-4	?

Source: PubChem (Broad Institute)
